Experimental data: PubChem BioAssay AID2311 (NMMLSC, 2010)

Molecular target: Regulator of G-protein signaling 19 (Homo sapiens) (UniProt P49795)
Assay: analogs regulating RGS19 interaction with Gαo – biochemical, SAR compounds, multiplexed bead flow cytometry, SAR follow-up (AID 2311)
Conditions: Bead-bound RGS19 and AF488-Galphao binding
Procedure, shortened: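 material = Bead-immobilised biotinylated RGS19 in an RGS bead multiplex | probe or stimulus = 7 nM activated fluorescent Galphao | incubation = 30–90 min compound exposure at room temperature | detection = high-throughput flow cytometry, median green fluorescence of RGS19-coated beads | read-out basis = EC50 by logistic fit, converted to Ki | controls = DMSO wells and RGS-free bead controls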

Chain of Regulator of G-protein signaling 19 (Homo sapiens) (P49795 whole entry, looked up): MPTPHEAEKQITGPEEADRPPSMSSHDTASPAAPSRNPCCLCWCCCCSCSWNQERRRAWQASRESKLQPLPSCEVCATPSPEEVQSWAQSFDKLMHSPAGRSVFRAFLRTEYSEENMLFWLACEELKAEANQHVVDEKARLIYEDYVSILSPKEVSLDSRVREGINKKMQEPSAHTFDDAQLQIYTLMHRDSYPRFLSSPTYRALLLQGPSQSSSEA

| EC50 [nM] | Structure (SMILES) |
| --- | --- |
| 109 | NS(=O)(=O)c1ccc(N/N=C/c2ccc(O)c(O)c2O)c([N+](=O)[O-])c1 |

Same assay, conditions: Bead-bound RGS19 and AF488-Galphao binding, measured here: Ki calculated from EC50

| Ki [nM] | Structure (SMILES) |
| --- | --- |
| 160 | COc1ccc(C2=CC(=O)C=CC2=O)cc1 |
| 110 | Cc1cc(Cl)ccc1N=c1ssnc1Cl |
| 30 | CN1CCN(C2=C(Cl)C(=O)C(c3cnc(N4CCCCC4)s3)=C(Cl)C2=O)CC1 |
| 100 | NS(=O)(=O)c1ccc(N/N=C/c2ccc(O)c(O)c2O)c([N+](=O)[O-])c1 |
| 350 | CCN=c1scc(C)n1/N=C/c1ccc(O)c(O)c1O |
| 1160 | CCC(=O)NC(c1ccc(C)cc1)c1cc([N+](=O)[O-])c2cccnc2c1O (configuration not stated) |
| 90 | Cc1cccc(N2CCN(C(=O)Cn3sc4nc(C)cc(C)c4c3=O)CC2C)c1 (configuration not stated) |
| 460 | O=C(NCCCN1CCOCC1)c1sc2cc([N+](=O)[O-])ccc2c1Cl |
| 50 | Cc1[nH]n(-c2ccccc2)c(=S)c1C=NCCCN=Cc1c(C)[nH]n(-c2ccccc2)c1=S |
| 230 | CC1(C)OC(=O)C(=Cc2ccc(-c3ccc(S(N)(=O)=O)cc3)o2)C(=O)O1 |
| 550 | Cc1cccc(N2CCN(C(=O)COc3nsc4nc(C)cc(C)c34)CC2C)c1 (configuration not stated) |
| 750 | O=C(Cc1csc(N2CCOCC2)n1)N/N=C/c1ccc(O)c(O)c1O |
| 10 | CC(=O)OCCCNc1cc(Sc2nc3ccccc3s2)c2nonc2c1[N+](=O)[O-] |
| 200 | CN=c1scc(C)n1/N=C/c1ccc(O)c(O)c1O |
| 140 | CCOC(=O)c1sc(NC(=O)CSc2nnc(Cc3ccccc3)o2)c(C#N)c1C |
| 80 | O=C1C(Cl)=C(N2CCCCC2)C(=O)C(Cl)=C1c1cnc(N2CCCCC2)s1 |
